From ChEMBL document CHEMBL1250442, “Inhibiting gene expression at transcription start sites in chromosomal DNA with antigene RNAs” (Nat Chem Biol, 2005)
Activity calls are given as the source filed them. No cut-off for these calls is given here.

Legend:
[1] = test system: T47D; test: Inhibition of PR-A gene expression in human T47D cells harboring inactive DNA methyltransferase-1 at 100 nM by syber green assay; type: functional, cell-based
[2] = test system: T47D; test: Inhibition of PR-A mRNA gene expression in human T47D cells at 100 nM by syber green assay; type: functional
Summary of the method: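 T47D cells plated at 80,000/well without antibiotics two days before Oligofectamine transfection with agRNA duplex (25 or 100 nM final); medium changed at 24 h, harvest day 5 unless stated otherwise. TRIzol total RNA; PR mRNA by real-time PCR with SYBR Green: 50 °C 2 min, 95 °C 10 min, 40 cycles 95 °C 15 s/60 °C 1 min.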

[3] = test system: T47D; test: Inhibition of PR-B gene expression in human T47D cells harboring inactive DNA methyltransferase-1 at 100 nM by syber green assay; type: functional, cell-based
[4] = test system: T47D; test: Inhibition of PR-B mRNA gene expression in human T47D cells at 100 nM by syber green assay; type: functional
Summary of the method: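 T47D cells in RPMI-1640 with 10% FBS, NEAA, insulin, 37 °C, 5% CO2. Plated two days before transfection without antibiotics. Oligofectamine-mediated duplex RNA transfection at 100 nM final, medium changed at 24 h, harvest five days post-transfection. Total RNA extracted with TRIzol. hPR mRNA quantified by SYBR Green qPCR: 50 °C 2 min, 95 °C 10 min, then 40 cycles of 95 °C 15 s / 60 °C 1 min.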

[5] = test system: T47D; test: Inhibition of PR-B gene expression in human T47D cells at 25 nM by syber green assay in presence of 10 nM estradiol; type: functional, cell-based
[6] = test system: T47D; test: Inhibition of PR-A gene expression in human T47D cells at 25 nM by syber green assay in presence of 10 nM estradiol; type: functional, cell-based

Question: `Cc1cn([C@H]2C[C@H](OP(=O)(O)OC[C@H]3O[C@@H](n4cc(C)c(=O)[nH]c4=O)C[C@@H]3O)[C@@H](COP(=O)(O)O[C@H]3[C@@H](O)[C@H](n4ccc(N)nc4=O)O[C@@H]3COP(=O)(O)O[C@H]3[C@@H](O)[C@H](n4cnc5c(=O)[nH]c(N)nc54)O[C@@H]3COP(=O)(O)O[C@H]3[C@@H](O)[C@H](n4cnc5c(N)ncnc54)O[C@@H]3COP(=O)(O)O[C@H]3[C@@H](O)[C@H](n4ccc(N)nc4=O)O[C@@H]3COP(=O)(O)O[C@H]3[C@@H](O)[C@H](n4cnc5c(N)ncnc54)O[C@@H]3COP(=O)(O)O[C@H]3[C@@H](O)[C@H](n4ccc(N)nc4=O)O[C@@H]3COP(=O)(O)O[C@H]3[C@@H](O)[C@H](n4ccc(N)nc4=O)O[C@@H]3COP(=O)(O)O[C@H]3C[C@H](n4ccc(=O)[nH]c4=O)O[C@@H]3COP(=O)(O)O[C@H]3[C@@H](O)[C@H](n4cnc5c(=O)[nH]c(N)nc54)O[C@@H]3COP(=O)(O)O[C@H]3[C@@H](O)[C@H](n4cnc5c(N)ncnc54)O[C@@H]3COP(=O)(O)O[C@H]3[C@@H](O)[C@H](n4cnc5c(=O)[nH]c(N)nc54)O[C@@H]3COP(=O)(O)O[C@H]3[C@@H](O)[C@H](n4ccc(N)nc4=O)O[C@@H]3COP(=O)(O)O[C@H]3[C@@H](O)[C@H](n4cnc5c(=O)[nH]c(N)nc54)O[C@@H]3COP(=O)(O)O[C@H]3[C@@H](O)[C@H](n4ccc(N)nc4=O)O[C@@H]3COP(=O)(O)O[C@H]3[C@@H](O)[C@H](n4ccc(=O)[nH]c4=O)O[C@@H]3COP(=O)(O)O[C@H]3[C@@H](O)[C@H](n4ccc(N)nc4=O)O[C@@H]3CO[PH](=O)O[C@H]3[C@@H](O)[C@H](n4ccc(=O)[nH]c4=O)O[C@@H]3COP(=O)(O)O[C@H]3[C@@H](O)[C@H](n4ccc(N)nc4=O)O[C@@H]3COP(=O)(O)O[C@H]3[C@@H](O)[C@H](n4ccc(=O)[nH]c4=O)O[C@@H]3CO)O2)c(=O)[nH]c1=O` (stereo partly specified) was tested. Which inhibition [1] did it give?
Answer: The inhibition was “Active”.

Question: What about the inhibition at 0.1 µM [2] of the same compound?
Answer: The inhibition at 0.1 µM was < 20%.

Question: And the inhibition [3]?
Answer: Its inhibition is “Active”.

Question: What about the inhibition at 0.1 µM [4] of the same compound?
Answer: The inhibition at 0.1 µM was < 20%.

Question: And the inhibition [5]?
Answer: The inhibition was “Active”.

Question: And the inhibition [6]?
Answer: The inhibition was “Active”.
